Experimental data taken from ChEMBL document CHEMBL1140321, “Synthesis and biological evaluation of acyclic 3-[(2-hydroxyethoxy)methyl] analogues of antiviral furo- and pyrrolo[2,3-d]pyrimidine nucleosides” (J Med Chem, 2005).

Legend:
CCRF-CEM [1] = assay: Concentration required to inhibit human immunodeficiency virus-1 (strain IIIb) induced cytopathogenicity in CEM cells by 50%; format: functional, cell-based
Outline: (§1)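 Human CEM cells (~3 × 10^5 cells/cm³) were infected with 100 CCID50/mL of HIV-1(IIIB) or HIV-2(ROD) and seeded into wells with compound dilutions. After 4 days at 37 °C, HIV-induced giant-cell formation was examined microscopically and EC50 was taken as the concentration giving 50% inhibition.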

HEL [2] = assay: Concentration required to inhibit herpes simplex virus type 2 induced cytopathogenicity in HEL cells by 50%; format: functional, cell-based; settings: Homo sapiens
HEL [3] = assay: Concentration required to inhibit human cytomegalovirus strain Davis induced cytopathogenicity in HEL cells by 50%; format: functional, cell-based
HEL [4] = assay: Concentration required to inhibit cell proliferation in HEL cells by 50%; format: functional; settings: Homo sapiens
HEL [5] = assay: Concentration required to inhibit vesicular stomatitis virus induced cytopathogenicity in HEL cells by 50%; format: functional, cell-based; settings: Homo sapiens
HEL [6] = assay: Concentration required to inhibit vaccinia virus induced cytopathogenicity in HEL cells by 50%; format: functional, cell-based; settings: Homo sapiens
HEL [7] = assay: Concentration required to inhibit human cytomegalovirus strain AD169 induced cytopathogenicity in HEL cells by 50%; format: functional, cell-based
HEL [8] = assay: Concentration required to inhibit Varicella-Zoster virus (strain OKA) induced cytopathogenicity in HEL cells by 50%; format: functional, cell-based; settings: Homo sapiens
HEL [9] = assay: Concentration required to cause a microscopically visible alteration of cell morphology in HEL cells; format: functional; settings: Homo sapiens
CCRF-CEM [10] = assay: Concentration required to inhibit human immunodeficiency virus-2 (strain ROD) induced cytopathogenicity in CEM cells by 50%; format: functional, cell-based; outline: as §1
HEL [11] = assay: Concentration required to inhibit Varicella-Zoster virus (strain 07/1) induced cytopathogenicity in HEL cells by 50%; format: functional, cell-based; settings: Homo sapiens
HEL [12] = assay: Concentration required to inhibit herpes simplex virus type 1 induced cytopathogenicity in HEL cells by 50%; format: functional, cell-based; settings: Homo sapiens
HEL [13] = assay: Concentration required to inhibit HEL cell proliferation by 50%; format: functional; settings: Homo sapiens

| SMILES | EC50 (CCRF-CEM [1]) [µM] | EC50 (HEL [2]) [µM] | EC50 (HEL [3]) [µM] | CC50 (HEL [4]) [µM] | EC50 (HEL [5]) [µM] | EC50 (HEL [6]) [µM] | EC50 (HEL [7]) [µM] | EC50 (HEL [8]) [µM] | MCC (HEL [9]) [µM] | EC50 (CCRF-CEM [10]) [µM] | EC50 (HEL [11]) [µM] | EC50 (HEL [12]) [µM] | CC50 (HEL [13]) [µM] |
| --- | --- | --- | --- | --- | --- | --- | --- | --- | --- | --- | --- | --- | --- |
| CCCCCCCCCCCc1cc2cn(COCCO)c(O)nc-2n1 | > 10 | > 40 | > 16 | 41 | > 40 | > 40 | > 16 | 16 | 80 | > 10 | 10 | > 40 |  |
| CCCCCCCCc1cc2cn(COCCO)c(=O)nc2o1 | > 50 | > 16 | 10 | > 200 | > 16 | > 16 | 31 | 11 | ≥ 80 | > 50 | > 16 | > 16 |  |
| CCCCCC#Cc1cc2cn(COCCO)c(=O)nc2o1 | > 50 | > 200 | 58 | > 50 | > 200 | > 200 | > 20 | > 50 | ≥ 100 | > 50 | > 50 | > 200 |  |
| CCCCCCCCCCc1cc2cn(COCCO)c(=O)nc2o1 | > 250 | > 16 | > 80 | > 200 | > 16 | > 16 | > 400 | > 80 | 400 | > 250 | > 80 | > 16 |  |
| CCCCCCCCCc1cc2cn(COCCO)c(=O)nc2o1 | > 250 | > 200 | > 400 | ≥ 100 | > 200 | > 200 | > 400 | 41 | ≥ 16 | > 250 | 10 | > 200 |  |
| OCCOCn1cc2ccnc-2nc1O | > 250 | > 400 | > 400 | > 200 | > 400 | > 400 | > 400 | > 400 | > 400 | > 250 | > 400 | > 400 |  |
| CCCCCc1cc2cn(COCCO)c(O)nc-2n1 | > 250 | > 400 | > 400 | > 200 | > 400 | > 400 | > 400 | > 400 | > 400 | > 250 | > 400 | > 400 |  |
| CCCCC#Cc1cc2cn(COCCO)c(=O)nc2o1 | > 50 | > 200 | > 100 | > 50 | > 200 | > 200 | > 100 | > 50 | > 100 | > 50 | > 50 | > 200 |  |
| CCCCCc1cc2cn(COCCO)c(=O)nc2o1 | > 50 | > 400 | > 400 | > 200 | > 400 | > 400 | > 400 | > 400 | > 400 | > 250 | > 400 | > 400 |  |
| O=c1nc2occc2cn1COCCO | > 250 | > 400 | > 400 | > 200 | > 400 | > 400 | > 400 | > 100 | > 400 | > 250 | > 400 | > 400 |  |
| CCCCCCCCC#Cc1cc2cn(COCCO)c(=O)nc2o1 | > 10 | > 40 | 5.2 | 42 | > 40 | > 40 | > 4 | > 5 | ≥ 20 | > 10 | 8.5 | > 40 |  |
| CCCCCCCCCC#Cc1cc2cn(COCCO)c(=O)nc2o1 | > 10 | > 40 | 5.2 | > 50 | > 40 | > 40 | > 4 | 2.6 | ≥ 20 | > 10 | 7.1 | > 40 |  |
| CCCCc1cc2cn(COCCO)c(=O)nc2o1 | > 250 | > 400 | > 400 | > 200 | > 400 | > 400 | > 400 | ≥ 100 | > 400 | > 250 | > 400 | > 400 |  |
| CCCCCCc1cc2cn(COCCO)c(O)nc-2n1 | > 50 | > 80 | 253 | > 200 | > 80 | > 80 | 400 | 206 | > 400 | > 50 | 151 | > 80 |  |
| CCCCCCCCCc1cc2cn(COCCO)c(O)nc-2n1 | > 50 | > 80 | > 16 |  | > 80 | > 80 | > 16 | > 16 | > 80 | > 50 | > 16 | > 80 |  |
| CCCCCCCCCCCc1cc2cn(COCCO)c(=O)nc2o1 | > 250 | > 40 | > 16 | 132 | > 40 | > 40 | > 16 | > 16 | 80 | > 250 | > 16 | > 40 |  |
| C#Cc1cn(COCCO)c(=O)[nH]c1=O | > 250 | > 400 | > 400 |  | > 400 | > 400 | > 400 | > 400 | > 400 | > 250 | > 400 | > 400 | > 200 |
| CCCCCCCCCCc1cc2cn(COCCO)c(O)nc-2n1 | > 10 | > 16 | 1.8 | 32 | > 16 | > 16 | 5.1 | 6.4 | 80 | > 10 | 5.8 | > 16 |  |
| CCCCCCCc1cc2cn(COCCO)c(=O)nc2o1 | > 50 | > 200 | > 80 | 140 | > 200 | > 200 | > 80 | > 80 | 400 | > 50 | > 80 | > 200 |  |
| CCCCCCCCc1cc2cn(COCCO)c(O)nc-2n1 | > 50 | > 80 | > 16 | 65 | > 80 | > 80 | > 16 | > 16 | 80 | > 50 | > 16 | > 80 |  |
| CCCCCCCc1cc2cn(COCCO)c(O)nc-2n1 | > 250 | > 200 | 400 | 119 | > 200 | > 200 | > 400 | 149 | ≥ 400 | > 250 | 156 | > 200 |  |
| CCCCCCC#Cc1cc2cn(COCCO)c(=O)nc2o1 | > 50 | > 200 | > 20 | > 50 | > 200 | > 200 | 40 | 100 | > 200 |  | 100 | > 200 |  |
| CCCCc1cc2cn(COCCO)c(O)nc-2n1 | > 250 | > 400 | > 400 | > 200 | > 400 | > 400 | > 400 | > 400 | > 400 | > 250 | > 400 | > 400 |  |
| CCCCCCCC#Cc1cc2cn(COCCO)c(=O)nc2o1 | > 10 | > 40 | > 20 | > 50 | > 40 | > 40 | > 20 | > 20 | 200 | > 10 | > 20 | > 40 |  |
| CCCCCCc1cc2cn(COCCO)c(=O)nc2o1 | > 50 | > 16 | > 80 | > 200 | > 16 | > 16 | > 80 | 173 | ≥ 400 | > 50 | 151 | > 16 |  |
| O=c1[nH]c(=O)n([C@H]2C[C@H](O)[C@@H](CO)O2)cc1/C=C/Br [BRIVUDINE] | > 50 | 300 | > 100 | ≥ 400 | > 500 | 60 | > 100 | 0.03 | > 400 | > 50 | > 108 | 0.16 |  |
